Screens deposited in PubChem by Sanford-Burnham Center for Chemical Genomics.
SUMO HTRF inh: inhibitors of human SUMOylation (UBC9). inhibition, % at 35 µM. HTRF SUMOylation assay, SAE1/SAE2 + UBC9, in vitro. 290,000 compounds, 0.36% hits. AID 2006. P63279; in the data active = inhibition above about 50%, passing the limit was not always enough
Target sequence (P63279 whole entry, looked up): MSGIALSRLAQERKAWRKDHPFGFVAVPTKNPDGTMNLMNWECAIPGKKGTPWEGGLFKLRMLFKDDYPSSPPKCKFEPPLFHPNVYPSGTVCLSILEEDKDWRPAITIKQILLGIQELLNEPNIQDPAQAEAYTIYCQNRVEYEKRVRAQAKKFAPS
DNMT1 inh: inhibitors of human DNMT1. P26358. DNMT1 molecular beacon, Hinp1I cleavage, fluorescence. inhibition (reported as % activation of signal), % at 10 µM. 360,000 compounds, 0.83% hits. AID 588458; in the data active = inhibition above about 50%
SUMO1 PPI mod: alters human SUMO1 binding to SIM partners; 360,000 compounds, 0.33% hits; SUMO1 binding to a labelled peptide, TR-FRET, 1 h; P63165; inhibition, % at 20 µM; in the data active = inhibition above about 37%
Target sequence (P63165 whole entry, looked up): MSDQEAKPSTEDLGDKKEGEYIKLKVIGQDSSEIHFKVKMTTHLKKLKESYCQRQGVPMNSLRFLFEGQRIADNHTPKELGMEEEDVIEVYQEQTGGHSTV
STEP inh: inhibitors of human striatal-enriched phosphatase STEP | P54829 | recombinant STEP, OMFP fluorogenic substrate, fluorescence | inhibition, % at 20 µM | 360,000 compounds, 0.25% hits;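 active = inhibition at 20 µM, scaled per plate between control wells, above about 37%, limit read from the data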;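 note: 0% = DMSO with enzyme and substrate and 100% = substrate only without enzyme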
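medium = Bis-Tris buffer pH 6.0, 2.5 mM DTT, 0.005% Tween 20 | test system = STEP (striatal-enriched tyrosine phosphatase) enzyme, cell-free | measure = normalized % inhibition | compound dosing = 20 µM, 1% DMSO | also added = 25 µM OMFP | schedule = reaction 20 min, ambient temperature | measured by = fluorescence read at 480 nm ex / 540 nm em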
LMPTP inh: blocks human LMPTP phosphatase; P24666; 360,000 compounds, 0.22% hits; recombinant LMPTP-A, OMFP fluorogenic substrate, fluorescence intensity; inhibition, % at 20 µM; AID 651560;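 active = compounds that cut the enzyme signal by at least half of the control window in the single-dose screen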;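 note: plate controls were DMSO wells with enzyme plus substrate for no effect and substrate without enzyme for full effect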
Target sequence (P24666 whole entry, looked up): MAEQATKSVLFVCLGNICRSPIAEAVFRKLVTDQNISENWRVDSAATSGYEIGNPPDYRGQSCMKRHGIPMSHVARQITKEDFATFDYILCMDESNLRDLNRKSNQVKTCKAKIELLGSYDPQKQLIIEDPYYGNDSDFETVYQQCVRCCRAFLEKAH
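Test system: LMPTP-A phosphatase enzyme; input: 0.625 nM LMPTP-A final; reagent: OMFP substrate, 400 µM final; compound dosing: 20 µM single dose, 3% DMSO; incubation: 50 min dark incubation at room temperature; measured by: endpoint fluorescence intensity from OMFP dephosphorylation; measure: % inhibition relative to no-enzyme and uninhibited control wells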
Scp-1 inhibitor: Scp-1 (human) phosphatase inhibition | Recombinant Scp1, phosphopeptide, malachite green phosphate absorbance | inhibition, % at 20 µM | 340,000 compounds, 0.88% hits;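 active = inhibition above about 50% at 20 µM, limit read from the data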;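 note: plate controls were DMSO wells with enzyme for no effect and wells lacking enzyme for full effect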
Target sequence (Q9GZU7 76-261 limits assumed): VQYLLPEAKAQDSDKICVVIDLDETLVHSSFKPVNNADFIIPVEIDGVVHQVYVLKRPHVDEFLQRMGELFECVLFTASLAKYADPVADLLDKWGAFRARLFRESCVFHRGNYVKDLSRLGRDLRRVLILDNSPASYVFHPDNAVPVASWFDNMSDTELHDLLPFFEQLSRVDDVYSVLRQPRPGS
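Incubation: 45 min enzyme reaction at room temperature / System: truncated SCP-1 phosphatase (76-261aa) / Reagent: Phospho 17-mer peptide substrate / Buffer or medium: Acidic Tris acetate buffer with magnesium and detergent / Signal: absorbance at 630 nm / Doses: one concentration, 20 µM, with 1.0% DMSO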
Scp-1 conf: confirmation of human Scp-1 phosphatase inhibitors; shares compounds with Scp-1 inhibitor; recombinant SCP-1 catalytic domain, phosphate release, malachite green absorbance; inhibition, % at 20 µM; 2,500 compounds, 61% hits;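 note: plate controls were DMSO with enzyme for no effect and buffer wells lacking enzyme for full effect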
MG interference: interferes with malachite green readout, flagging false Scp-1 hits; Colorimetric interference counterscreen, malachite green absorbance 630 nm; 2,500 tested, under 10 active; shares compounds with Scp-1 inhibitor; AID 540313; apparent inhibition (interference), % at 20 µM;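 note: compounds added after enzyme reaction finished so only phosphate colour detection is probed; plate controls were DMSO wells with completed Scp-1 reaction for no effect and substrate wells lacking enzyme for full effect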
Scp-1 Tm shift: Scp-1 (human) binding by thermal shift; shares compounds with Scp-1 inhibitor; Recombinant SCP1, Sypro Orange thermal shift Tm; thermal shift relative to vanadate control, % at 40 µM; 1,500 compounds, 25% hits; AID 540329;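 active = substances whose mean melting-temperature shift, as a percentage of the reference inhibitor's shift, reaches about 5.3%, limit read from the data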;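 note: 0% = Tm of DMSO wells and 100% = Tm with sodium orthovanadate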
The depositor's hits bear a star; . = not tested or not shown. Shown are actives, neighbours in structure and some others; about 1.9% of the full set was active somewhere.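 Rule for the calls, unless noted: active = inhibition of at least 30% at 20 µM; inactive = the rest.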

SMILES	SUMO HTRF inh	DNMT1 inh	SUMO1 PPI mod	STEP inh	LMPTP inh	Scp-1 inhibitor	Scp-1 conf	MG interference	Scp-1 Tm shift
CCOC(=O)c1ccc(N2C(=O)c3n[nH]c(C)c3C2c2ccc(OC)c(OC)c2)cc1 (stereo not drawn)	-13	-5	3	1	-1	57*	-9	-4	.
Cc1onc(-c2c(Cl)cccc2Cl)c1C(=O)NCCc1ccc(S(N)(=O)=O)cc1	4	1	-1	-1	-2	-7	.	.	.
CCCc1cc(SCC(=O)Nc2c(C)n(C)n(-c3ccccc3)c2=O)n2c(nc3ccccc32)c1C#N	-17	.	.	.	.	98*	84*	-8	-5
O=C(Nc1ccc(Cl)c(S(=O)(=O)N2CCCCC2)c1)c1ccco1	.	-5	10	-1	0	-5	.	.	.
Cc1cccc(-n2nc(C)c3c(C(=O)O)cc(-c4cccs4)nc32)c1	18	-1	5	-2	0	-10	.	.	.
CCN(C)C1CN(Cc2cn(Cc3cc(C)cc(C)c3)nn2)S(=O)(=O)C1 (stereo not drawn)	.	.	13	.	-2	.	.	.	.
O=C(CCN1C(=O)/C(=C/C=C/c2ccccc2)SC1=S)Nc1nccs1	31	4	-4	-2	0	9	.	.	.
Cc1ccc(NC(=O)COc2ncnc3cc([N+](=O)[O-])ccc23)cc1S(=O)(=O)N1CCOCC1	13	-2	-27	0	1	-7	.	.	.
Cn1cc(/C=N/NC(=O)c2cc3cc(Br)ccc3o2)c2ccccc21	9	9	-7	4	-1	62*	-18	-15	.
CCCc1cc(=O)oc2cc(OCC(=O)N3CCN(C(=O)C4COc5ccccc5O4)CC3)ccc12 (stereo not drawn)	15	-3	-4	1	1	-3	.	.	.
O=c1/c(=C/c2ccc(O)c([N+](=O)[O-])c2)sc2nc3ccccc3n12	2	0	5	90*	92*	81*	82*	-16	9.9*
O=c1[nH]c2cc3c(cc2cc1CN(Cc1cccnc1)Cc1nnnn1Cc1ccco1)OCCO3	37	8	16	3	47	84*	12	-13	.
O=c1[nH]cnc(O)c1C(c1ccc([N+](=O)[O-])cc1)c1c(O)nc[nH]c1=O	-3	1	-10	-1	-1	-5	.	.	.
CC1CCC(NC(=O)Cn2c(=O)oc3cc(S(=O)(=O)N4CCCC4)ccc32)CC1 (stereo not drawn)	8	2	2	3	5	63*	44*	-20	-26
CC[n+]1c(/C=C/Nc2ccccc2)sc2ccccc21	20	7	-13	1	-2	109*	14	-13	.
COc1ccc(/C=N/NC(=O)c2cccc(NC(=O)c3ccc(Cl)cc3)c2)c(OC)c1	48	15	14	4	2	83*	66*	-15	-15
COc1cc(S(=O)(=O)Nc2ccc(C)cc2)ccc1NC(=O)c1ccncc1	-18	-1	5	-2	-1	54*	-18	-18	.
O=C(Cc1ccccc1[N+](=O)[O-])NCc1ccco1	0	2	-4	-3	0	-5	.	.	.
O=C(N/N=C/c1ccc(O)cc1)/C(=C/c1ccccc1)CCO	14	2	-2	-4	0	0	.	.	.
O=C(N/N=C/c1ccc(OC(=O)c2cccs2)cc1)c1ccc(F)cc1	27	28	-3	14	28	70*	64*	-15	-29
CC1=NN(c2nc(-c3ccc(C)cc3)cs2)C(=O)C1N=Nc1cccc(O)c1 (stereo not drawn)	24	-8	16	2	3	-4	.	.	.
O=C(O)C1Cc2ccccc2CN1C(=O)COc1ccc(Br)cc1 (stereo not drawn)	0	10	20	5	-1	53*	55*	-14	0
COc1cc(CNc2ncnc3c2ncn3[C@H]2CN(Cc3ccncc3)C[C@@H](CO)O2)cc(OC)c1OC	.	5	3	0	-2	.	.	.	.
COCCNC(=O)C1(C)CCCN(C(=O)c2cnc3ccccc3n2)C1 (stereo not drawn)	.	3	-6	-2	-2	.	.	.	.
CNc1cncc(-c2ccc(CN3CCOCC3)cc2)n1	.	3	-19	-2	-2	.	.	.	.
SMILES	SUMO HTRF inh	DNMT1 inh	SUMO1 PPI mod	STEP inh	LMPTP inh	Scp-1 inhibitor	Scp-1 conf	MG interference	Scp-1 Tm shift
O=C(Nc1nnc(CCc2ccccc2)s1)c1ccccc1	16	2	5	-1	-1	6	.	.	.
COc1ccccc1NC(=O)c1nn(-c2ccc(Cl)cc2)ccc1=O	0	26	-4	-1	4	98*	76*	-16	-16
Cn1cccc/c1=N\c1cccc[n+]1C	29	3	5	-2	1	107*	4	-13	.
O=C(Nc1ccccn1)C1CCN(C(=O)Nc2ccccc2)CC1	.	1	0	-1	-1	-5	.	.	.
N#C/C(=C\c1ccc(OCc2ccc(C(=O)O)cc2)cc1)C(=O)NCc1ccccc1	15	0	-16	19	-1	91*	81*	-11	-24
CCC12CCCN3CCC4(C(=C(C(=O)OC)C1)Nc1ccccc14)C32 (stereo not drawn)	20	-4	-1	-3	2	61*	-10	-13	.
O=C(Cc1ccccc1)N/N=C/c1ccc(OCC(=O)Nc2ccccc2)cc1	-11	-4	6	-2	1	82*	44*	-13	-16
O=C(O)C(Cc1cn[nH]n1)=NO	18	1	-5	2	-1	57*	-12	-11	.
O=C(CC1OC(=O)c2ccccc21)Nc1cccc(S(=O)(=O)N2CCCCCC2)c1 (stereo not drawn)	9	-1	1	1	1	-7	.	.	.
CC1=C(C(=O)Nc2cc(C(=O)NCCC(C)C)ccc2C)SCCO1	4	6	-3	-2	2	3	.	.	.
Cn1c(C(C(=O)NCC2CCCO2)N(C(=O)Cn2nnc3ccccc32)C2CCCCC2)nc2ccccc21 (stereo not drawn)	7	2	3	-3	0	68*	-18	-15	.
